Assay results reported in ChEMBL document CHEMBL3351269, “Phenylimidazoles as potent and selective inhibitors of coagulation factor XIa with in vivo antithrombotic activity” (J Med Chem, 2014).

Columns and labels:
Plasma kallikrein = Plasma kallikrein (Homo sapiens, UniProt P03952); assay: Inhibition of human plasma kallikrein using H-D-Pro-Phe-Arg-pNA as substrate
Procedure, shortened: (§1)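 Purified human enzymes; reaction started by adding enzyme to substrate with or without inhibitor, excess substrate and inhibitor over enzyme, 1% DMSO, room temperature, 10–120 min. pNA read at 405 nm. FXIa, FXIIa and chymotrypsin in HEPES pH 7.4 with NaCl, KCl and PEG; FXa and kallikrein in phosphate pH 7.5; FVIIa in HEPES with CaCl2. IC50 from duplicates over 8–11 concentrations, converted to Ki assuming competitive inhibition.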

Coagulation factor XI = Coagulation factor XI (Homo sapiens, UniProt P03951); assay: Inhibition of human coagulation factor 11a using p-nitroaniline as substrate assessed as substrate hydrolysis by spectrophotometrically; procedure, shortened: as §1
Coagulation factor XI, sequence (P03951 19-387 limits assumed): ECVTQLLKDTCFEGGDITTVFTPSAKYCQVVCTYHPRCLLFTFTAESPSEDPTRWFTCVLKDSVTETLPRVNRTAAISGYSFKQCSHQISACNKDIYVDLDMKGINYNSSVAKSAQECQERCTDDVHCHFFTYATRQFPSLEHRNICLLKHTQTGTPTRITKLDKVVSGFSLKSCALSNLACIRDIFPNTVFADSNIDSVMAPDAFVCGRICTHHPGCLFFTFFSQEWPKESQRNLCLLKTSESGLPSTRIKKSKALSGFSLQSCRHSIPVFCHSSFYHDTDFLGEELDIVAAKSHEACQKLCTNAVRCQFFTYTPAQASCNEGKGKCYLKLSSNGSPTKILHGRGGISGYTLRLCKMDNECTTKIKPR
Coagulation factor XI, sequence (P03951 388-625 limits assumed): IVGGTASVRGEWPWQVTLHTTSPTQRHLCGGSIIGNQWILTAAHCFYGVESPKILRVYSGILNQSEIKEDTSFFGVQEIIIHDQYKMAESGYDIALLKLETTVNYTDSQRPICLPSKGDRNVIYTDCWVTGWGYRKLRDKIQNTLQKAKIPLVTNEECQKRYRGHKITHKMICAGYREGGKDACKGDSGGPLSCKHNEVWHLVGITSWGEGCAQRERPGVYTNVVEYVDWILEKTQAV

Coagulation factor X = Coagulation factor X (Homo sapiens, UniProt P00742); assay: Inhibition of human coagulation factor 10a using N-benzoyl-Ile-Glu-(OH, OMe)-Gly-Arg-pNA as substrate by spectrophotometric analysis; procedure, shortened: as §1
Coagulation factor X, sequence (P00742 41-179 limits assumed): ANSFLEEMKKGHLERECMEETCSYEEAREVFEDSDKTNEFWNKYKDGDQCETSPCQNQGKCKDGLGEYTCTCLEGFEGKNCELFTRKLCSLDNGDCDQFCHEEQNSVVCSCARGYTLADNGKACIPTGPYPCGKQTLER
Coagulation factor X, sequence (P00742 235-488 limits assumed): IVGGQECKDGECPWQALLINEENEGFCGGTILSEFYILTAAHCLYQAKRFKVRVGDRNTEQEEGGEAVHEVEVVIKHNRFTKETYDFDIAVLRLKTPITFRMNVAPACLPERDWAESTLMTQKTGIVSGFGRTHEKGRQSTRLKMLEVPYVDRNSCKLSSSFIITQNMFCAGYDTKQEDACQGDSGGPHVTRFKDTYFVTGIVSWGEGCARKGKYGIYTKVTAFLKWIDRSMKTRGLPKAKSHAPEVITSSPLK

Coagulation factor VII = target: T1, Coagulation factor VII (Homo sapiens, UniProt P08709); assay: Inhibition of human coagulation factor 7a using H-(D)-Ile-Pro-Arg-pNA as substrate by spectrophotometric analysis; procedure, shortened: as §1
T1 sequence (P08709 whole entry): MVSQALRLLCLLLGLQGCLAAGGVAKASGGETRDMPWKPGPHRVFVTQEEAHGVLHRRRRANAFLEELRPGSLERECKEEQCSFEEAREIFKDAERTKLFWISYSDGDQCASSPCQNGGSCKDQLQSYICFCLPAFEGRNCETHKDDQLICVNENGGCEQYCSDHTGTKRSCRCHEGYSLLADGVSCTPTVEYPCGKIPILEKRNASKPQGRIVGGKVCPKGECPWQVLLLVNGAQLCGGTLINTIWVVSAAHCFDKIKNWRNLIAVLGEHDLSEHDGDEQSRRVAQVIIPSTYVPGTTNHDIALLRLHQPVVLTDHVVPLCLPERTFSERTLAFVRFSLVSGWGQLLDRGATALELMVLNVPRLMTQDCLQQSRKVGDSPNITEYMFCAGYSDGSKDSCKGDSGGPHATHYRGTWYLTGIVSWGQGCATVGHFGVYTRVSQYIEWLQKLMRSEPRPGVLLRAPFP

[1] = Anticoagulant activity in healthy human plasma assessed as concentration required to 2 fold prolong clotting time by aPTT assay; assay type: functional
Procedure, shortened: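 Citrated human plasma from healthy volunteers (one-tenth volume 0.11 M buffered citrate; spun 2000g, 10 min, kept on ice). Inhibitor from 10 mM DMSO stock, diluted in plasma, up to seven concentrations. aPTT with Alexin: plasma warmed 1 min at 37 °C, reagent added, CaCl2 2 min later. Duplicates, as ratio to baseline. EC2x by linear interpolation, as total plasma concentration.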

Oryctolagus cuniculus = assay: Antithrombotic activity in iv dosed New Zealand male rabbit AV-shunt thrombosis model assessed as inhibition of thrombus formation infused at 1 mg/kg/hr; assay type: functional; details: read-out: ID50 (the source's name)
[2] = Solubility of the compound in 100 mM phosphate buffer at pH 7.4; assay type: physicochemical
Procedure, shortened: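 Solubility of the amorphous bis-HCl salt in 100 mM phosphate buffer, pH 7.4.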

Plasma kallikrein, sequence (P03952 20-390 limits assumed): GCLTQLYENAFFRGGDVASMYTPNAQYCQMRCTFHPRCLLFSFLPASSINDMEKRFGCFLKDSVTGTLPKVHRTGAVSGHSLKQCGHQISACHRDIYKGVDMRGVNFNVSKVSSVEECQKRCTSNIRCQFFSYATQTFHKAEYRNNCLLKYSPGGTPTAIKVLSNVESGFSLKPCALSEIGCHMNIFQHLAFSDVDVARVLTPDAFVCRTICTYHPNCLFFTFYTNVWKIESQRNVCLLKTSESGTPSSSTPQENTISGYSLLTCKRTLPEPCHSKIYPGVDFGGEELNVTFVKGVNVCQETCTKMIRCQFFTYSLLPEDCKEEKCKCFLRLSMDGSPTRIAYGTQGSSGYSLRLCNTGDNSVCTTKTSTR
Plasma kallikrein, sequence (P03952 391-638 limits assumed): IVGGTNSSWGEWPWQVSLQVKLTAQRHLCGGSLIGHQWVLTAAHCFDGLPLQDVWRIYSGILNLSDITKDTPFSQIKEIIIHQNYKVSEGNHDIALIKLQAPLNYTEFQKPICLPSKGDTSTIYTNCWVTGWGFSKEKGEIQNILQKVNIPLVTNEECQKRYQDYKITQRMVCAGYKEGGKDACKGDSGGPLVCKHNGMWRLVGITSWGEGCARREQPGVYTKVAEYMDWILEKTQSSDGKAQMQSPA

| SMILES | Ki (Plasma kallikrein) [nM] | Ki (Coagulation factor XI) [nM] | Ki (Coagulation factor X) [nM] | Ki (Coagulation factor VII) [nM] | solubility [2] [µg/mL] | 2aPTT [1] [µM] | ED50 (Oryctolagus cuniculus) [mg/kg] |
| --- | --- | --- | --- | --- | --- | --- | --- |
| NC[C@H]1CC[C@H](C(=O)N[C@@H](Cc2ccccc2)c2nc(-c3ccc(S(N)(=O)=O)cc3)c[nH]2)CC1 | 5540 | 1340 | > 8180 | > 10900 | – | – | – |
| N#Cc1ccc(-c2c[nH]c([C@H](Cc3ccccc3)NC(=O)[C@H]3CC[C@H](CN)CC3)n2)cc1 | 940 | 230 | > 8180 | > 10900 | – | – | – |
| COC(=O)c1ccc(-c2c[nH]c([C@H](Cc3ccccc3)NC(=O)[C@H]3CC[C@H](CN)CC3)n2)cc1 | 1920 | 800 | > 8180 | > 10900 | – | – | – |
| CCOC(=O)Cc1ccc(-c2c[nH]c([C@H](Cc3ccccc3)NC(=O)[C@H]3CC[C@H](CN)CC3)n2)cc1 | 1360 | 495 | > 8180 | > 10900 | – | – | – |
| N#Cc1cccc(-c2c[nH]c([C@H](Cc3ccccc3)NC(=O)[C@H]3CC[C@H](CN)CC3)n2)c1 | 1170 | 1120 | > 8180 | > 10900 | – | – | – |
| CCOC(=O)Cc1cccc(-c2c[nH]c([C@H](Cc3ccccc3)NC(=O)[C@H]3CC[C@H](CN)CC3)n2)c1 | 1470 | 630 | > 8180 | > 10900 | – | – | – |
| CN(C)C(=O)c1ccc(-c2c[nH]c([C@H](Cc3ccccc3)NC(=O)[C@H]3CC[C@H](CN)CC3)n2)cc1 | 5270 | 2860 | > 8180 | > 10900 | – | – | – |
| NC[C@H]1CC[C@H](C(=O)N[C@@H](Cc2ccccc2)c2nc(-c3cccc(CC(=O)O)c3)c[nH]2)CC1 | 920 | 275 | > 8180 | > 10900 | – | – | – |
| NC[C@H]1CC[C@H](C(=O)N[C@@H](Cc2ccccc2)c2nc(-c3cccc(CC(N)=O)c3)c[nH]2)CC1 | 1900 | 545 | > 8180 | > 10900 | – | – | – |
| NC[C@H]1CC[C@H](C(=O)N[C@@H](Cc2ccccc2)c2ncc(-c3ccccc3)o2)CC1 | 3440 | 1440 | – | – | – | – | – |
| NC[C@H]1CC[C@H](C(=O)N[C@@H](Cc2ccccc2)c2nc(-c3ccccc3)n[nH]2)CC1 | 2220 | 980 | – | – | – | – | – |
| NC[C@H]1CC[C@H](C(=O)N[C@@H](Cc2ccccc2)c2cc(-c3ccccc3)n[nH]2)CC1 | 5020 | 6940 | – | – | – | – | – |
| NC[C@H]1CC[C@H](C(=O)N[C@@H](Cc2ccccc2)c2nn(-c3ccccc3)c(=O)[nH]2)CC1 | 4820 | 3070 | – | – | – | – | – |
| NC[C@H]1CC[C@H](C(=O)N[C@@H](Cc2ccccc2)c2c[nH]c(-c3ccccc3)n2)CC1 | 4500 | 1640 | – | – | – | – | – |
| Cl.NC[C@H]1CC[C@H](C(=O)N[C@@H](Cc2ccccc2)c2nc(-c3ccc4c(N)n[nH]c4c3)c(Cl)[nH]2)CC1 | – | – | – | – | 946 | – | 0.6 |
| NC[C@H]1CC[C@H](C(=O)N[C@@H](Cc2ccccc2)c2nc(-c3ccc(C(=O)O)cc3)c[nH]2)CC1 (mixture of isomers) | 3820 | 590 | > 8180 | > 10900 | – | – | – |
| NC[C@H]1CC[C@H](C(=O)N[C@@H](Cc2ccccc2)c2nc(-c3ccc(CC(N)=O)cc3)c[nH]2)CC1 (mixture of isomers) | 1310 | 400 | > 8180 | > 10900 | – | – | – |

More lines, main results first:

| Ki (Plasma kallikrein) [nM] | Ki (Coagulation factor XI) [nM] | Ki (Coagulation factor X) [nM] | Ki (Coagulation factor VII) [nM] | solubility [2] [µg/mL] | SMILES | 2aPTT [1] [µM] | ED50 (Oryctolagus cuniculus) [mg/kg] |
| --- | --- | --- | --- | --- | --- | --- | --- |
| 2 | 0.2 | 340 | 630 | – | CC(C)CC(=O)Nc1cc(-c2ccc(C(N)=O)cc2C(=O)O)cc([C@@H]2C[C@](C)(c3ccccc3)c3cc(C(=N)N)ccc3N2)c1 | 2 | – |
| 330 | 120 | > 8180 | > 10900 | – | NC[C@H]1CC[C@H](C(=O)N[C@@H](Cc2ccccc2)c2nc(-c3ccccc3)c[nH]2)CC1.O=C(O)C(F)(F)F | >40 | – |
| 60 | 30 | > 9000 | > 10900 | – | NC[C@H]1CC[C@H](C(=O)N[C@@H](Cc2ccccc2)c2nc(-c3ccc(C(N)=O)cc3)c[nH]2)CC1.O=C(O)C(F)(F)F | >40 | – |
| 220 | 350 | > 8180 | > 10900 | – | CNC(=O)c1ccc(-c2c[nH]c([C@H](Cc3ccccc3)NC(=O)[C@H]3CC[C@H](CN)CC3)n2)cc1 | – | – |
| 765 | 150 | > 8180 | > 10900 | – | NC[C@H]1CC[C@H](C(=O)N[C@@H](Cc2ccccc2)c2nc(-c3ccc(CC(=O)O)cc3)c[nH]2)CC1 | – | – |
| 910 | 1100 | > 8180 | > 10900 | – | NC[C@H]1CC[C@H](C(=O)N[C@@H](Cc2ccccc2)c2nc(-c3cccc(C(N)=O)c3)c[nH]2)CC1 | – | – |
| 45 | 9 | > 8180 | > 10900 | – | NC[C@H]1CC[C@H](C(=O)N[C@@H](Cc2ccccc2)c2nc(-c3ccc(C(N)=O)cc3)c(Br)[nH]2)CC1.O=C(O)C(F)(F)F | 10 | – |
| 20 | 4 | > 9000 | > 10900 | – | NC[C@H]1CC[C@H](C(=O)N[C@@H](Cc2ccccc2)c2nc(-c3ccc(C(N)=O)cc3)c(Cl)[nH]2)CC1.O=C(O)C(F)(F)F | 6 | – |
| 8 | 3 | 1370 | > 13400 | – | NC[C@H]1CC[C@H](C(=O)N[C@@H](Cc2ccccc2)c2nc(-c3ccc(C(N)=O)cc3)c(F)[nH]2)CC1.O=C(O)C(F)(F)F | 2 | – |
| 50 | 3 | > 8180 | > 10900 | – | NC[C@H]1CC[C@H](C(=O)N[C@@H](Cc2ccccc2)c2nc(-c3ccc4c(N)n[nH]c4c3)c[nH]2)CC1.O=C(O)C(F)(F)F | 2 | – |
| 2 | 0.3 | > 8180 | 6200 | – | NC[C@H]1CC[C@H](C(=O)N[C@@H](Cc2ccccc2)c2nc(-c3ccc4c(N)n[nH]c4c3)c(F)[nH]2)CC1.O=C(O)C(F)(F)F | 0.5 | – |
